High-throughput results (PubChem)
Most compounds without a hit are left out; they make up all but 4.2% or so of the library.
OX1R antag-1 – OX1R (HCRTR1) antagonists, primary screen, fluorescence, CHO/OX1R cells, Fluo-8 calcium, orexin A. Orexin/Hypocretin receptor type 1 (Homo sapiens), O43613. Fluo-8 calcium fluorescence. inhibition, % at 5 µM. 330,000 compounds, 0.43% hits;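 active means inhibition above its plate's threshold, mean inhibition of all tested compounds on the plate plus 3 SD, cut at about 37% in these data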
TAAR1 antagonist – human TAAR1 antagonists, primary screen, Fluo-8 calcium fluorescence, CHO RD-HGA16 cells. Trace amine-associated receptor 1 (Homo sapiens), Q96RJ0. antagonist. inhibition, % at 3 µM. 360,000 compounds, 1.5% hits;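 active means inhibition above a per-plate cutoff, the mean inhibition of test compounds on that plate plus 3 SD, cut at about 49% in these data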
Target sequence (Q96RJ0 whole entry, looked up): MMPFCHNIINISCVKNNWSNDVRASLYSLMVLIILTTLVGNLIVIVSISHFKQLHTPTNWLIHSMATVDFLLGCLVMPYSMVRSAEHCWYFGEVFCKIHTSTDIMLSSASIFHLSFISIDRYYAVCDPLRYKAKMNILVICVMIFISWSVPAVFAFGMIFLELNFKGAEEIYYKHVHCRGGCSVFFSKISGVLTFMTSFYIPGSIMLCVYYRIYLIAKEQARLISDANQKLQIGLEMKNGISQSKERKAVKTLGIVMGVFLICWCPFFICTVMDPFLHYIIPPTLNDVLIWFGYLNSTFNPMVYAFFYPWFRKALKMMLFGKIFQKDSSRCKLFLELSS
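Test system: CHO RD-HGA16 cells bearing hTAAR1 | Reagent: β-PEA, EC80 | Compound dosing: 3 µM, single point | Schedule: Dye loading 75 min at 37 °C, then 30 min room temperature | Signal: Calcium fluorescence with Fluo-8 | Evaluation: Percent inhibition of PEA-evoked calcium signal, max/basal emission ratio | Control set: DMSO-only wells and EC80 β-PEA-stimulated wells | Repeats: Singlicate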
CHO parental Ca – ATP-evoked calcium signal inhibitors, parental CHO, primary screen, counter-screen for OX1R antagonist project, cell-based, fluorescence, Fluo-8 calcium dye; parental CHO-K1, ATP-induced calcium, Fluo-8 fluorescence; inhibition, % at 5.6 µM; 330,000 compounds, 0.63% hits;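 active means inhibition above that plate's mean sample inhibition plus 3 SD, cut at about 26% in these data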
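Measured by: calcium-sensitive Fluo-8 fluorescence / Test system: CHO parental line / Controls: ATP-challenged DMSO wells low, unchallenged DMSO wells high / Measure: % inhibition / Compound: single nominal dose of 5.6 µM per compound / Replicates: single well per compound, no replicates / Reagent: ATP as calcium-mobilizing challenge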
OX1R antag-2 – antagonists of human orexin 1 receptor (OX1R); Orexin/Hypocretin receptor type 1 (Homo sapiens), O43613; OX1R-expressing cells, FRET antagonist read-out; inhibition, % at 6.6 µM; 330,000 compounds, 1.8% hits; AID 485270, 2010; in the data active means inhibition mostly above about 38%, no sharp cut-off; inactive means mostly below about 40%
TAAR1 agonist – human TAAR1 agonists, primary screen, Fluo-8 calcium fluorescence, CHO RD-HGA16 cells. Trace amine-associated receptor 1 (Homo sapiens), Q96RJ0. vehicle wells 0%, saturating PEA agonist 100%. activation, % at 3 µM. 360,000 compounds, 0.99% hits;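 active means activation above the mean activation of all test compounds in the run plus 3 SD, cut at about 38% in these data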
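Test system: RD-HGA16 (CHO) cells co-expressing Gα16 and hTAAR1 / Benchmarks: DMSO vehicle as 0%, PEA at EC100 as 100% / Repeats: no replicates (n 1) / Measure: % activation from peak over basal fluorescence ratio, DMSO-to-PEA scaled / Timing: 17-24 h plating, Fluo-8 75 min 37 °C, 30 min RT / Technique: kinetic Fluo-8 calcium fluorescence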
GalR3 antag – GalR3 antagonists in HEK293 cells, primary screen, cell-based, fluorescence readout. inhibition, % at 3 µM. Galanin receptor type 3 (Homo sapiens), O60755. HEK293 GalR3-CNG cAMP membrane potential fluorescence; galR3 body fused to GalR1 C-terminus. 360,000 compounds, 0.44% hits;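 active means inhibition above the screen-wide average plus 3 SD, cut at about 13% in these data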;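 further: forskolin and galanin both at EC90 stimulate the cells; cAMP rise reported by CNG channel membrane potential dye signal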
Target sequence (O60755 1-299 limits assumed): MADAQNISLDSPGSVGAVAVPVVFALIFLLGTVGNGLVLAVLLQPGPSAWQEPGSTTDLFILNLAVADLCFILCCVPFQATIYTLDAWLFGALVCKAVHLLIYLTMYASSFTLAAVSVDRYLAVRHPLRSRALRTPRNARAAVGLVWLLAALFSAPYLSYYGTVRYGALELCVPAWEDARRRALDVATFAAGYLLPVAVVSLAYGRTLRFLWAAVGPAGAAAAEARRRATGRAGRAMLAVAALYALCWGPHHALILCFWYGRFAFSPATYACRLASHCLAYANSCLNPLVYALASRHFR
OX1R HTRF conf – OX1R (HCRTR1) antagonists, confirmation, cell-based, HTRF; shares compounds with OX1R antag-2; inhibition, % at 6.6 µM; AID 492964, 2010; OX1R-expressing cells, HTRF antagonist assay; 1,800 compounds, 49% hits; in the data active means inhibition above about 55%;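 further: CHO cells expressing OX1R stimulated with orexin A at about EC80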
CHO-K1 HTRF cnt – signal inhibition in parental CHO-K1 cells, counter-screen for OX1R antagonist project, cell-based, HTRF; inhibition, % at 6.6 µM; 1,800 compounds, 48% hits; shares compounds with OX1R antag-2; HTRF counterscreen; in the data active means inhibition above about 17%
A number is an active result; n = inactive; x = not tested or not shown.

SMILES	OX1R antag-1	TAAR1 antagonist	CHO parental Ca	OX1R antag-2	TAAR1 agonist	GalR3 antag	OX1R HTRF conf	CHO-K1 HTRF cnt
CC(=O)O[C@H]1CC[C@]2(C)C3CC[C@]4(C)[C@@H]([C@H](C)/C=C/[C@H](C)C(C)C)CC[C@H]4[C@@]34C=C[C@]2(C1)N(C(=O)c1ccccc1)O4 (some centres not stated)	x	n	x	x	n	n	x	x
O=C(CCc1ccccc1)Nc1cccnc1Cl	n	n	n	n	n	n	x	x
CCCC[n+]1ccc(-c2nc3ccc([N+](=O)[O-])cc3[nH]2)cc1	n	n	n	113	n	n	56	80
N#Cc1ncc(-c2ccc3c(c2)OCCOCCOCCOCCO3)nc1C#N	n	n	n	117	n	n	55	54
O=C1/C(=C/c2ccncc2)SC(=S)N1Cc1ccccc1	n	n	n	n	n	n	x	x
O=C(NCc1ccc(F)cc1)c1cccc2c1C(=O)c1ccc(N3CCC(N4CCCCC4)CC3)cc1S2(=O)=O	x	n	x	x	n	n	x	x
CC(=O)c1c(C)[nH]c(C(=O)COc2ccc3ccc(=O)oc3c2)c1C	n	n	n	n	n	n	x	x
N#Cc1ncc(-c2ccc3c(c2)OCCOCCOCCOCCOCCO3)nc1C#N	n	n	n	109	n	n	n	n
CCCOC(=O)c1ccc(Oc2cn[nH]c2-c2ccc(O)cc2O)cc1	n	n	n	n	n	n	x	x
Cc1nc2ccc([N+](=O)[O-])cc2nc1C	n	n	n	112	n	n	68	81
O=C(CSc1nnc(CNC(=O)c2c(F)cccc2F)o1)NCc1ccccc1	n	n	n	n	n	n	x	x
Cn1cc(Br)c(C(=O)Nc2sc3c(c2C(N)=O)CCC3)n1	n	n	n	79	n	n	n	n
O=C(CNC(=O)c1ccc(Br)cc1)NCC(=O)OCC(=O)c1ccc([N+](=O)[O-])cc1	n	n	n	87	n	n	n	50
Cc1noc(C)c1COc1ccc(C(=O)OCC(=O)Nc2c(C)n(C)n(-c3ccccc3)c2=O)cc1	n	n	n	n	n	n	x	x
CC1SC(C)C(=O)N(CC(=O)Nc2ccc3c(c2)OCO3)C1=O (configuration not stated)	n	n	n	n	n	n	x	x
O=[N+]([O-])c1ccc(-n2cnc3ccccc32)c([N+](=O)[O-])c1	n	n	n	107	n	n	n	45
COC(=O)c1sccc1NC(=O)COc1ccccc1Cl	n	n	n	79	n	n	56	n
COc1cc(-c2cc(C(=O)Nc3ccc(S(N)(=O)=O)cc3)c3ccccc3n2)cc(OC)c1OC	n	n	n	n	n	n	x	x
O=c1/c(=C/c2ccc([N+](=O)[O-])cc2)sc2n1CCCN=2	n	n	n	169	n	n	61	84
COc1ccc2c(C)cc(=O)sc2c1	x	n	x	x	n	n	x	x
Cc1ccc(CSc2nnc(-c3ccc4c(c3)OCO4)o2)cc1	n	n	n	n	n	n	x	x
COc1ccccc1NC1=C(N2CCCCC2)C(=O)c2ccccc2C1=O	n	x	n	79	x	x	n	31
CCN(Cc1ccccc1)C(=O)COC(=O)c1cc(S(=O)(=O)Nc2c(C)n(C)n(-c3ccccc3)c2=O)ccc1C	n	n	n	81	n	n	74	n
C=CCOn1c(=O)c(-c2ccc(OC)cc2)[n+]([O-])c2ccccc21	n	n	n	98.3	n	n	n	47.6
COc1ccccc1-c1nnc(-c2ccc(C)cc2)o1	n	n	n	n	n	n	x	x
SMILES	OX1R antag-1	TAAR1 antagonist	CHO parental Ca	OX1R antag-2	TAAR1 agonist	GalR3 antag	OX1R HTRF conf	CHO-K1 HTRF cnt
O=C(CNC(=O)c1ccc2c(c1)OCO2)N/N=C/c1cccc([N+](=O)[O-])c1	n	n	n	n	n	n	x	x
O=C(N/N=C/c1ccccn1)c1cc([N+](=O)[O-])cc([N+](=O)[O-])c1	n	n	n	91	n	n	59	42
COc1ccc(/C=C/CN2CCCC(C(=O)c3ccc(OC)c(F)c3)C2)cc1 (configuration not stated)	n	n	n	n	n	n	x	x
COc1cccc2sc(Nc3nc(-c4ccncc4)cs3)nc12	n	n	n	82	n	n	98	n
COc1ccc(NC(=O)CSc2nnnn2C)c([N+](=O)[O-])c1	n	n	n	117	n	n	n	46
CCOC(=O)c1nn(-c2ccccc2)c(=O)c(C#N)c1C	n	n	n	145	n	n	n	81
C/C(=N/NC(=O)c1ccc2c(c1)OCO2)c1ccc(NC(=O)c2ccc(F)cc2)cc1	x	n	x	x	n	n	x	x
O=C1C2C(C(=O)N1/N=C/c1ccc([N+](=O)[O-])o1)C1C=CC2C12CC2 (configuration not stated)	n	n	n	80	n	n	n	59
Brc1cccc(-c2nnc(SCc3nc4ccccc4[nH]3)o2)c1	n	n	n	80	n	n	n	n
COc1ccccc1/C=N/N1C(=O)c2cccc3cccc(c23)C1=O	n	n	n	97	n	n	n	55
Cc1cccc(C)c1CC(=O)N1CCOCC1	n	n	n	n	n	n	x	x
O=S(=O)(c1ccccc1)c1nc(Nc2cccc(O)c2)sc1Cl	n	n	n	n	n	n	x	x
Cc1cc(C(=O)OCC(=O)c2cccs2)c2ccccc2n1	n	n	n	n	n	n	x	x
Cc1c(=O)n(OCc2ccccc2)c2ccccc2[n+]1[O-]	n	n	n	103.3	n	n	n	24.9
O=C1[C@@H]2[C@H](C(=O)N1C[C@@H](COCc1ccccc1)Oc1cccc3c1S(=O)(=O)N(CCc1ccc(F)cc1)C[C@H](COCc1ccccc1)O3)[C@@H]1C=C[C@H]2C1	x	n	x	x	n	n	x	x
